Assay results as given in ChEMBL document CHEMBL3085681, “Synthesis of novel 1,2,3-triazole based benzoxazolinones: their TNF-α based molecular docking with in-vivo anti-inflammatory, antinociceptive activities and ulcerogenic risk evaluation” (Eur J Med Chem, 2013).
Calls of active or inactive are those of the source. The rule behind the calls is not given here.

What was measured:
[1] = system: Rattus norvegicus; experiment: Antiinflammatory activity in albino Wistar rat assessed as inhibition of carrageenan-induced hind paw edema at 0.05 mmol/kg, po administered 1 hr prior to carrageenan challenge measured after 5 hrs by plethysmometric analysis relative to control; type: functional
Procedure, shortened: (§1)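 Oedema raised by s.c. injection of 0.1 ml of freshly prepared 1% carrageenan in saline into the right hind paw. Test agents given orally at 0.05 mmol/kg, 1 h before carrageenan; saline vehicle control. Paw volume read by plethysmometer at 3 h and 5 h.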

[2] = system: Rattus norvegicus; experiment: Antiinflammatory activity in albino Wistar rat assessed as inhibition of carrageenan-induced hind paw edema at 0.05 mmol/kg, po administered 1 hr prior to carrageenan challenge measured after 3 hrs by plethysmometric analysis relative to control; type: functional; procedure, shortened: as §1
[3] = system: Rattus norvegicus; experiment: Ulcerogenicity in albino Wistar rat assessed as gastric surface epithelial damage at 0.15 mmol/kg, po by hematoxylin and eosin staining-based assay; type: toxicity, organism-based, Stomach; conditions: in vivo
[4] = system: Rattus norvegicus; experiment: Ulcerogenicity in albino Wistar rat assessed as gastric superficial mucosal damage at 0.15 mmol/kg, po by hematoxylin and eosin staining-based assay; type: toxicity, organism-based, Stomach; conditions: in vivo
[5] = system: Rattus norvegicus; experiment: Antinociceptive activity in albino Wistar rat assessed as thermal-stimulus induced tail flick latency at 0.05 mmol/kg, po after 60 mins (reference value: 2.54 +/- 0.05 mins); type: functional
[6] = system: Rattus norvegicus; experiment: Antinociceptive activity in albino Wistar rat assessed as thermal-stimulus induced tail flick latency at 0.05 mmol/kg, po after 120 mins (reference value: 2.38 +/- 0.11 mins); type: functional
[7] = target: Prostaglandin G/H synthase 1 (Homo sapiens, UniProt P23219); experiment: Inhibition of COX1 (unknown origin)
Prostaglandin G/H synthase 1, sequence (P23219 whole entry): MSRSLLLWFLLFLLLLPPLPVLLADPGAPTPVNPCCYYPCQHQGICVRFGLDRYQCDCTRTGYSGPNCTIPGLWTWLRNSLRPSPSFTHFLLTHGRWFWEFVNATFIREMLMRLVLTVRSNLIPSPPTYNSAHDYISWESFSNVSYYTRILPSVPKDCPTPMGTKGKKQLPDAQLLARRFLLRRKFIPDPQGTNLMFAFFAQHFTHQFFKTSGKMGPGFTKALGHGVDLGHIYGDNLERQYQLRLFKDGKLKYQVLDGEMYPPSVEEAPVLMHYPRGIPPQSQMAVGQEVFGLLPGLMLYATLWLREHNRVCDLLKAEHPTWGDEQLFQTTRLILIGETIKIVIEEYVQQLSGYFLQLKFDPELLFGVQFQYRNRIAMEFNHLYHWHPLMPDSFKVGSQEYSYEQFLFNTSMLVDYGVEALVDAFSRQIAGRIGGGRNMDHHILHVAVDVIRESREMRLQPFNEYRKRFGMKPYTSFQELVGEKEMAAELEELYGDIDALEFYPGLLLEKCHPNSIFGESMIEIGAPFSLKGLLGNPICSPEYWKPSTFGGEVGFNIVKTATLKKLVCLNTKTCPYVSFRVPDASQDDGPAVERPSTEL

[8] = species on record: Homo sapiens; experiment: Selectivity index, ratio of IC50 for COX1 (unknown origin) to IC50 for human recombinant COX2
[9] = system: Rattus norvegicus; experiment: Ulcerogenicity in albino Wistar rat assessed as gastric muscular layer damage at 0.15 mmol/kg, po by hematoxylin and eosin staining-based assay; type: toxicity, organism-based, Stomach; conditions: in vivo
[10] = system: Rattus norvegicus; experiment: Antinociceptive activity in albino Wistar rat assessed as thermal-stimulus induced tail flick latency at 0.05 mmol/kg, po after 30 mins (reference value: 2.22 +/- 0.20 mins); type: functional
[11] = system: Rattus norvegicus; experiment: Ulcerogenicity in albino Wistar rat assessed as gastric deep mucosal damage at 0.15 mmol/kg, po by hematoxylin and eosin staining-based assay; type: toxicity, organism-based, Stomach; conditions: in vivo
[12] = target: T1, Prostaglandin G/H synthase 2 (Homo sapiens, UniProt P35354); experiment: Inhibition of human recombinant COX2 expressed in insect cell expression system using TMPD and arachidonic acid as substrate incubated for 1 min prior to substrate addition by spectrophotometry
T1 sequence (P35354 whole entry): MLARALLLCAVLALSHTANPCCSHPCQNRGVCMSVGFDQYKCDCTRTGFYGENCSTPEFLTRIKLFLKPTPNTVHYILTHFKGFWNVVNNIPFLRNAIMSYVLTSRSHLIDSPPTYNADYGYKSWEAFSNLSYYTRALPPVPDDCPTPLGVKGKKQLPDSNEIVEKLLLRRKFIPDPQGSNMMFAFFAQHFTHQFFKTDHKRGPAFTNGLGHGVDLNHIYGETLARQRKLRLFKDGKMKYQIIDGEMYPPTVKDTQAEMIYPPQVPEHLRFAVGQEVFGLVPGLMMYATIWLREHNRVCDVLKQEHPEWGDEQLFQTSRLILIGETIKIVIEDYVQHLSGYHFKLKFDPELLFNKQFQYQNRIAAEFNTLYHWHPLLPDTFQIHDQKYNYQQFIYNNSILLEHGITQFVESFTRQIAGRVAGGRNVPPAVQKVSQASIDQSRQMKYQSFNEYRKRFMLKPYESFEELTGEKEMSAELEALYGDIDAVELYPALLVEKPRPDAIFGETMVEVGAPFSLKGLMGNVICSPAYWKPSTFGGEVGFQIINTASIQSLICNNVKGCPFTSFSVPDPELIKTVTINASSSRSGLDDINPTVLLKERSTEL

[13] = system: Rattus norvegicus; experiment: Antiinflammatory activity in albino Wistar rat assessed as inhibition of carrageenan-induced hind paw edema at 0.05 mmol/kg, po administered 1 hr prior to carrageenan challenge by plethysmometric analysis; type: functional, organism-based; conditions: TDE = time-dependent effect; procedure, shortened: as §1
[14] = system: Mus musculus; experiment: Antinociceptive activity in mouse assessed as inhibition of acetic acid-induced writhing at 0.05 mmol/kg, po administered 30 mins prior to acetic acid-challenge measured after 20 mins relative to control; type: functional
Procedure, shortened: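 Writhing in mice by the Koster method. Six animals per group, compound given orally at 0.05 mmol/kg 30 min before i.p. 0.6% (v/v) acetic acid (80 mg/kg). Total writhes counted over 20 min after acetic acid injection.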

[15] = Antiinflammatory activity in macrophages (unknown origin) assessed as inhibition of TNF-alpha secretion incubated for 2 hrs by ELISA relative to control; type: functional, Macrophage
Procedure, shortened: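 Macrophages grown in RPMI 1640 with 10% FBS, glutamine and penicillin/streptomycin, plated at 2 × 10^6 cells/mL. Pre-treated with cytochalasin D (2.5 µM per 10^6 cells) for 30 min, kept on throughout. Cells exposed to varying compound concentrations. TNF-α in supernatants measured by sandwich ELISA with TMB read at 450 nm, quantified against the kit standard.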

SMILES | inhibition [1] | inhibition [2] | Activity [3] | Activity [4] | Time [5] [min] | Time [6] [min] | IC50 [7] [µM] | Ratio IC50 [8] | Activity [9] | Time [10] [min] | Activity [11] | IC50 [12] [µM] | inhibition in vivo at 50 µmol/kg [1] [%] | inhibition in vivo at 50 µmol/kg [2] [%] | inhibition [13] | inhibition in vivo at 50 µmol/kg [14] [%] | inhibition (INH) [15] [%]
O=c1oc2ccccc2n1Cc1cn(-c2cccnc2)nn1 | Active | Active | – | – | – | – | – | – | – | – | – | – | – | – | – | – | –
O=c1oc2ccc(Cl)cc2n1Cc1cn(-c2ccccc2F)nn1 | – | – | Non-toxic | Non-toxic | 2.78 | 2.64 | 138 | 44.6 | Non-toxic | 2.88 | Non-toxic | 3.1 | – | – | – | – | –
Cc1ccc2c(c1)oc(=O)n2Cc1cn(-c2ccc(Cl)cc2)nn1 | – | – | Non-toxic | Non-toxic | 3.22 | 3.34 | 389 | 69.5 | Non-toxic | 3.08 | Non-toxic | 5.6 | 76.7 | 74 | – | – | –
O=c1oc2ccccc2n1Cc1cn(-c2cccc([N+](=O)[O-])c2)nn1 | inactive | inactive | – | – | – | – | – | – | – | – | – | – | – | – | – | – | –
COc1ccc(-n2cc(Cn3c(=O)oc4ccccc43)nn2)cc1 | Active | Active | – | – | – | – | – | – | – | – | – | – | – | – | – | – | –
O=c1oc2ccc(Cl)cc2n1Cc1cn(-c2ccc(Cl)cc2)nn1 | – | – | Non-toxic | Non-toxic | – | – | 111 | 41.2 | Non-toxic | – | Non-toxic | 2.7 | 65.1 | 67.4 | – | – | –
Cc1ccc2c(c1)oc(=O)n2Cc1cn(-c2ccc(F)cc2)nn1 | – | – | Non-toxic | Non-toxic | 3.24 | 3.36 | 175 | 72.8 | Non-toxic | 3.1 | Non-toxic | 2.4 | 80.6 | 81.4 | – | – | –
Cc1ccc2c(c1)oc(=O)n2Cc1cn(-c2ccccc2Cl)nn1 | – | – | Non-toxic | Non-toxic | 2.44 | 2.56 | 207 | 57.6 | Non-toxic | 2.18 | Non-toxic | 3.6 | 72.9 | 71.8 | tde | – | –
CCOc1ccc(-n2cc(Cn3c(=O)oc4ccccc43)nn2)cc1 | Active | Active | – | – | – | – | – | – | – | – | – | – | – | – | – | – | –
COc1ccc2c(c1)c(CC(=O)O)c(C)n2C(=O)c1ccc(Cl)cc1 [INDOMETHACIN] | – | – | Toxic | Toxic | 3.68 | 3.54 | – | – | Toxic | 3.12 | Toxic | – | 82.2 | 79.1 | – | 44.7 | 64.01
Cc1ccc2oc(=O)n(Cc3cn(-c4ccc(Br)cc4)nn3)c2c1 | – | – | Non-toxic | Non-toxic | 2.74 | 2.88 | 188 | 67.7 | Non-toxic | 2.62 | Non-toxic | 2.78 | 74.8 | 73.2 | tde | 41.8 | 50.95
